# Laboratory results as given in ChEMBL document CHEMBL4665627 (Eur J Med Chem, 2019).
# How the values were obtained:
# Type in all cases: functional
# [1] = test system: Escherichia coli; experiment: Antibacterial activity against Escherichia coli assessed as bacterial growth inhibition in presence of 2-(4-(3-(2-aminothiazol-4-yl)-1-ethyl-6-fluoro-4-oxo-1,4-dihydroquinolin-7-yl)piperazin-1-yl)acetonitrile by CLSI protocol based two fold serial dilution method
# In short: (§1)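 Two-fold serial broth dilution in 96-well plates following CLSI; MIC (mM) taken as the lowest concentration giving complete growth inhibition; MIC values from three independent experiments.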
# [2] = test system: Staphylococcus aureus; experiment: Antibacterial activity against methicillin-resistant Staphylococcus aureus assessed as bacterial growth inhibition in presence of 2-(4-(3-(2-aminothiazol-4-yl)-1-ethyl-6-fluoro-4-oxo-1,4-dihydroquinolin-7-yl)piperazin-1-yl)acetonitrile by CLSI protocol based two fold serial dilution method
# In short: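 Checkerboard-type pairing, with each agent tested alone and combined by CLSI two-fold serial dilution. MICs are from three independent experiments. FIC index = (MIC of A combined/MIC of A alone) + (MIC of B combined/MIC of B alone). An index ≤1 is read as synergistic and 1–2 as additive.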
# [3] = test system: Klebsiella pneumoniae; experiment: Antibacterial activity against Klebsiella pneumoniae assessed as bacterial growth inhibition in presence of 2-(4-(3-(2-aminothiazol-4-yl)-1-ethyl-6-fluoro-4-oxo-1,4-dihydroquinolin-7-yl)piperazin-1-yl)acetonitrile by CLSI protocol based two fold serial dilution method; in short: as §1
# [4] = test system: Staphylococcus aureus; experiment: Antibacterial activity against Staphylococcus aureus assessed as bacterial growth inhibition in presence of 2-(4-(3-(2-aminothiazol-4-yl)-1-ethyl-6-fluoro-4-oxo-1,4-dihydroquinolin-7-yl)piperazin-1-yl)acetonitrile by CLSI protocol based two fold serial dilution method
# [5] = test system: Klebsiella pneumoniae; experiment: Potentiation of 2-(4-(3-(2-aminothiazol-4-yl)-1-ethyl-6-fluoro-4-oxo-1,4-dihydroquinolin-7-yl)piperazin-1-yl)acetonitrile-induced antibacterial activity against Klebsiella pneumoniae assessed as fold reduction in 2-(4-(3-(2-aminothiazol-4-yl)-1-ethyl-6-fluoro-4-oxo-1,4-dihydroquinolin-7-yl)piperazin-1-yl)acetonitrile MIC by CLSI protocol based two fold serial dilution method
# [6] = test system: Escherichia coli; experiment: Antibacterial activity against Escherichia coli assessed as inhibition of bacterial growth after 24 hrs by CLSI protocol based two fold serial dilution method; in short: as §1
# [7] = test system: Klebsiella pneumoniae; experiment: Antibacterial activity against Klebsiella pneumoniae assessed as inhibition of bacterial growth after 24 hrs by CLSI protocol based two fold serial dilution method; in short: as §1
# [8] = test system: Staphylococcus aureus; experiment: Antibacterial activity against Staphylococcus aureus assessed as inhibition of bacterial growth after 24 hrs by CLSI protocol based two fold serial dilution method; in short: as §1
# [9] = test system: Staphylococcus aureus; experiment: Antibacterial activity against methicillin-resistant Staphylococcus aureus N315 assessed as inhibition of bacterial growth after 24 hrs by CLSI protocol based two fold serial dilution method
smiles,measurement,setting,value
CC(=O)OCC1=C(C(=O)O)N2C(=O)[C@@H](NC(=O)CS/C(=N/C(C)C)NC(C)C)[C@H]2SC1,MIC,[1],8 µM
same,MIC,[2],2 µM
same,MIC,[3],2 µM
same,MIC,[4],4 µM
same,fold change (FC),[5],5
same,MIC,[6],17 µM
same,MIC,[7],4 µM
same,MIC,[8],34 µM
same,MIC,[9],4 µM
